The target in assay [1] is T1, DNA topoisomerase 1 (Homo sapiens) (UniProt P11387).
T1 sequence (whole entry): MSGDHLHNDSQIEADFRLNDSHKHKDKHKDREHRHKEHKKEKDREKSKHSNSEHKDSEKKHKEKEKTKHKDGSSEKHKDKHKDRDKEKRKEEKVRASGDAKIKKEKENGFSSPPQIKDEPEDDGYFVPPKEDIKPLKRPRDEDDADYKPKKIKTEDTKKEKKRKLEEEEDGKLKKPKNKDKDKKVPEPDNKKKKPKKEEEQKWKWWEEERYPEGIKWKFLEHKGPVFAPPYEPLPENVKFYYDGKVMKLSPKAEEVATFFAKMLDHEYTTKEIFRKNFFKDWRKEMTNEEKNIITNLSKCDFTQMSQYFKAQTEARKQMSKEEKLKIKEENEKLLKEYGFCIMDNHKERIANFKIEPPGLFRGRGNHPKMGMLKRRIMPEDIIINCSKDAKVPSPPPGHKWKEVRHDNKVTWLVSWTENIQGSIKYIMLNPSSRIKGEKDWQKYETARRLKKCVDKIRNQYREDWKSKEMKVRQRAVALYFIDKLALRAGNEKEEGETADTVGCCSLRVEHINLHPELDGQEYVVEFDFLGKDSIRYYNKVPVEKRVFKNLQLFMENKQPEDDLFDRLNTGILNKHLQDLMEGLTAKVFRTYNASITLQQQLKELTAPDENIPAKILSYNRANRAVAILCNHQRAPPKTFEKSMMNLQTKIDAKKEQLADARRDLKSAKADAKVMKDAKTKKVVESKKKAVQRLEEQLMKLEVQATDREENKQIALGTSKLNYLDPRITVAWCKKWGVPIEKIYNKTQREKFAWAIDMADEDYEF
The assay can be described thus: Inhibition of recombinant Top1 (unknown origin) assessed as Top 1 mediated DNA cleavage using 3'-[32P]-labeled 117 bp DNA as substrate at 0.1 to 100 uM after 20 mins by PAGE analysis. Put shortly: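 About 2 nM 3'-[32P]-labeled DNA with recombinant Top1 in 10 mM Tris-HCl pH 7.5, 50 mM KCl, 5 mM MgCl2, 0.1 mM EDTA, 15 μg/mL BSA, 25 °C, 20 min. Compound at 0.1, 1, 10 and 100 μM. Stopped with 0.5% SDS and formamide dye, then run on 20% denaturing PAGE with phosphorimaging.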

Assay [2] has as its system SF-539. The assay can be described thus: Antiproliferative activity against human SF539 cells assessed as growth inhibition. The format is functional. Put shortly: (§1)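 NCI-60 screen: single-dose pre-screen at 10 μM, then five concentrations from 0.01 to 100 μM. Values beyond the tested range are recorded as 0.01 or 100 μM.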
The subject of assay [3] is OVCAR-3. The assay can be described thus: Antiproliferative activity against human OVCAR3 cells assessed as growth inhibition. The format is functional. Put shortly:
as §1

Assay [4] deals with UACC-62. The assay can be described thus: Antiproliferative activity against human UACC62 cells assessed as growth inhibition. Type of assay: functional. Put shortly: as §1
Assay [5] relates to HOP-62. The assay can be described thus: Antiproliferative activity against human HOP62 cells assessed as growth inhibition. Type of assay: functional. Summed up: as §1
In assay [6] the test system is DU-145. The assay can be described thus: Antiproliferative activity against human DU145 cells assessed as growth inhibition. The format is functional. Put shortly:
as §1

The subject of assay [7] is MCF7. The assay can be described thus: Antiproliferative activity against human MCF7 cells assessed as growth inhibition. Type of assay: functional. Summed up:
as §1

For assay [8], the system named is SN12C. The assay can be described thus: Antiproliferative activity against human SN12C cells assessed as growth inhibition. Type of assay: functional. Put shortly: as §1
The test system of assay [9] is HCT-116. The assay can be described thus: Antiproliferative activity against human HCT116 cells assessed as growth inhibition. Type of assay: functional. Put shortly: as §1

Activity calls are given as the source filed them. No cut-off for these calls is given here.

Turning to `COc1cnc2c(c1)C(=O)c1c-2n(CCCN2CCCC2)c(=O)c2cc(Cl)ccc12`, the “Top1-mediated DNA cleavage activity (active/not active)” value in assay [1] was “Active”.
For `CNCCCn1c2c(c3ccc(Cl)cc3c1=O)C(=O)c1cc(OC)cnc1-2`, the GI50 (in general, the concentration at which growth is held to half of that of the control) in assay [2] is 730 nM; in [3], 1410 nM; in [4], 574 nM; in assay [5], 220 nM; in [6] it was 331 nM; in assay [7], 46 nM. In addition, the figures for the concentration for 50% growth inhibition (GI50) in assay [8] and in [9] were 1180 nM and 550 nM, respectively. Besides, the “Top1-mediated DNA cleavage activity (active/not active)” value in [1] was “Active”.
Take `COc1cnc2c(c1)C(=O)c1c-2n(CCCNC(C)C)c(=O)c2cc(F)ccc12`: the 50% growth inhibitory concentration (GI50) in assay [2] was determined as 248 nM; in [3], 190 nM; in assay [4] it was 271 nM; in assay [5], 107 nM; in assay [6], 210 nM; in assay [7] it was 31 nM. Moreover, the GI50 turned out to be 164 nM in assay [8] and 93 nM in assay [9]. In assay [1], the “Top1-mediated DNA cleavage activity (active/not active)” value was “Active”.
On to `O=C1c2ccccc2-c2c1c1ccc(Cl)cc1c(=O)n2CCCn1ccnc1`, for which the “Top1-mediated DNA cleavage activity (active/not active)” value in assay [1] was “Active”. For the same compound, the GI50 in assay [4] came out at 74 nM; in [7], 31 nM; in assay [8], 110 nM.
Consider `COc1cnc2c(c1)C(=O)c1c-2n(CCCN2CCCC2)c(=O)c2cc(F)ccc12`, for which the concentration for 50% growth inhibition (GI50) in [2] was determined as 360 nM; in assay [3], 307 nM; in assay [4], 471 nM; in assay [5], 212 nM; in assay [6], 211 nM; in assay [7] it was 48 nM. For the same compound, the GI50 in assay [8] was 241 nM; in [9], 153 nM. Besides, in assay [1], the “Top1-mediated DNA cleavage activity (active/not active)” value was “Active”.
Consider `COc1cnc2c(c1)C(=O)c1c-2n(CCCN2CCNCC2)c(=O)c2cc(F)ccc12`, for which the concentration for 50% growth inhibition (GI50) in assay [2] is 532 nM; in assay [3], 335 nM; in [4] it was 1260 nM; in [5] it was 66 nM; in assay [6] it was 62 nM; in [7] it was 34 nM. Further, the concentration for 50% growth inhibition (GI50) in assay [8] is 80 nM; in assay [9], 91 nM. In addition, the “Top1-mediated DNA cleavage activity (active/not active)” value in assay [1] is “inactive”.
Consider `COc1cnc2c(c1)C(=O)c1c-2n(CCCN2CCC(O)CC2)c(=O)c2cc(F)ccc12`, for which the GI50 came out at 295 nM in assay [2]; 254 nM in assay [3]; 240 nM in assay [4]; 142 nM in assay [5]; 174 nM in [6]; 31 nM in [7]. The GI50 in assay [8] is 189 nM; in assay [9] it was 89 nM. Moreover, the “Top1-mediated DNA cleavage activity (active/not active)” value in [1] is “inactive”.
`O=C1c2ccccc2-c2c1c1ccc([N+](=O)[O-])cc1c(=O)n2CCCn1ccnc1`: the “Top1-mediated DNA cleavage activity (active/not active)” value in [1] was “Active”.
As for `COc1cnc2c(c1)C(=O)c1c-2n(CCCN2CCOCC2)c(=O)c2cc(Cl)ccc12`, the 50% growth inhibitory concentration (GI50) came out at 230 nM in assay [2]; 780 nM in assay [3]; 180 nM in [4]; 270 nM in [5]; 410 nM in [6]; 90 nM in assay [7]. The GI50 in assay [9] amounted to 160 nM. Moreover, the “Top1-mediated DNA cleavage activity (active/not active)” value in assay [1] is “Active”.
On to `COc1cnc2c(c1)C(=O)c1c-2n(CCCNC2=NCCS2)c(=O)c2cc(Cl)ccc12`, for which the GI50 in assay [2] is 470 nM; in assay [3], 1300 nM; in assay [4], 95 nM; in [5], 42 nM; in assay [6] it was 92 nM; in assay [7], 36 nM. The concentration for 50% growth inhibition (GI50) in [9] came to 350 nM. For the same compound, in assay [1], the “Top1-mediated DNA cleavage activity (active/not active)” value is “Active”.
For `COc1cnc2c(c1)C(=O)c1c-2n(CCCN2CCOCC2)c(=O)c2cc([N+](=O)[O-])ccc12`, the “Top1-mediated DNA cleavage activity (active/not active)” value in [1] was “Active”.

(Values after ChEMBL document CHEMBL4038309, “Design and Synthesis of Chlorinated and Fluorinated 7-Azaindenoisoquinolines as Potent Cytotoxic Anticancer Agents That Inhibit Topoisomerase I” (J Med Chem, 2017).)
